ChEMBL document CHEMBL3875169, “Synthesis, in vitro anticancer and antibacterial activities and in silico studies of new 4-substituted 1,2,3-triazole-coumarin hybrids” (Eur J Med Chem, 2016)
Values after ≈ are worked out from the molar mass of the structure shown.

Columns and labels:
[1] = Growth inhibition of human A549 cells after 72 hrs by MTT assay; type: functional, cell-based; details: A549, 72 h
Summary of the method: (§1)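 Monolayers in DMEM with 10% FBS, 2 mM L-glutamine and penicillin/streptomycin, 37 °C, 5% CO2; 5000 cells/well seeded day 0. Compounds added as five 10-fold dilutions (0.01–100 µM), DMSO ≤0.1%, for 72 h. MTT absorbance converted to percentage growth (NIH formulas); IC50 by linear regression between bracketing concentrations, highest concentration reported with ">" when not reached. Quadruplicate points, three experiments.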

Enterococcus faecalis = assay: Antibacterial activity against Enterococcus faecalis after 16 to 20 hrs by broth microdilution method; type: functional
Summary of the method: (§2)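 Broth microdilution per CLSI in cation (Ca2+, Mg2+)-adjusted Mueller-Hinton broth; compounds in serial two-fold dilutions, 256–0.25 µg/mL; direct colony suspension inoculum, final 5 x 10^5 CFU/mL; 35 ± 2 °C, 16–20 h, ambient air. MIC is the lowest concentration completely inhibiting visible growth versus growth control; with trailing, endpoint read at ≥80% growth reduction. E. coli ATCC 25922 and P. aeruginosa ATCC 27853 served as QC.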

[2] = Growth inhibition of human HepG2 cells after 72 hrs by MTT assay; type: functional, cell-based; details: HepG2, 72 h; summary of the method: as §1
[3] = Growth inhibition of human CFPAC-1 cells after 72 hrs by MTT assay; type: functional, cell-based; details: CFPAC-1, 72 h; summary of the method: as §1
[4] = Growth inhibition of human HeLa cells after 72 hrs by MTT assay; type: functional, cell-based; summary of the method: as §1
Acinetobacter baumannii = assay: Antibacterial activity against Acinetobacter baumannii ATCC 19606 after 16 to 20 hrs by broth microdilution method; type: functional; summary of the method: as §2
[5] = Growth inhibition of human SW620 cells after 72 hrs by MTT assay; type: functional, cell-based; details: SW-620, 72 h; summary of the method: as §1
Escherichia coli = assay: Antibacterial activity against Escherichia coli ATCC 25925 after 16 to 20 hrs by broth microdilution method; type: functional; details: read-out: MIC=>80; summary of the method: as §2
Klebsiella pneumoniae = assay: Antibacterial activity against ESBL-producing Klebsiella pneumoniae ATCC 27736 after 16 to 20 hrs by broth microdilution method; type: functional; summary of the method: as §2
Pseudomonas aeruginosa = assay: Antibacterial activity against Pseudomonas aeruginosa ATCC 27853 after 16 to 20 hrs by broth microdilution method; type: functional; summary of the method: as §2
Staphylococcus aureus = assay: Antibacterial activity against Staphylococcus aureus ATCC 25923 after 16 to 20 hrs by broth microdilution method; type: functional; summary of the method: as §2
[6] = Growth inhibition of human WI38 cells after 72 hrs by MTT assay; type: cell-based; details: WI-38, 72 h; summary of the method: as §1
A549 = assay: Selectivity index, ratio of IC50 for […] cells to IC50 for human A549 cells; type: functional

MIC80 (Enterococcus faecalis) | MIC80 (Acinetobacter baumannii) | MIC (Escherichia coli) | MIC80 (Klebsiella pneumoniae) | MIC80 (Pseudomonas aeruginosa) | MIC80 (Staphylococcus aureus) | Compound | IC50 [1] | IC50 [2] | IC50 [3] | IC50 [4] | IC50 [5] | IC50 [6] | Ratio IC50 (A549)
128 µg/mL (≈ 428 µM) | > 256 µg/mL | > 256 µg/mL | > 256 µg/mL | > 256 µg/mL | > 256 µg/mL | CC(C)(C)c1cn(Cc2cc(=O)oc3cc(O)ccc23)nn1 | 67.6 µM | > 100 µM | > 100 µM | 81.1 µM | > 100 µM |  | 
8 µg/mL (≈ 20.5 µM) | > 256 µg/mL | > 256 µg/mL | > 256 µg/mL | > 256 µg/mL | > 256 µg/mL | CCCCCc1ccc(-c2cn(Cc3cc(=O)oc4cc(O)ccc34)nn2)cc1 | 13.7 µM | 27.3 µM | 50.4 µM | 24.6 µM | 39.6 µM |  | 
256 µg/mL (≈ 643 µM) | > 256 µg/mL | > 256 µg/mL | > 256 µg/mL | > 256 µg/mL | > 256 µg/mL | O=c1cc(Cn2cc(-c3ccc(Br)cc3)nn2)c2ccc(O)cc2o1 | 32.3 µM | 61.1 µM | 52.9 µM | 40.2 µM | 97.7 µM |  | 
256 µg/mL (≈ 560 µM) | > 256 µg/mL | > 256 µg/mL | > 256 µg/mL | > 256 µg/mL | > 256 µg/mL | O=c1cc(Cn2cc(CNS(=O)(=O)c3ccc([N+](=O)[O-])cc3)nn2)c2ccc(O)cc2o1 | > 100 µM | > 100 µM | > 100 µM | > 100 µM | > 100 µM | < 0.01 µM | 
32 µg/mL (≈ 68.8 µM) | > 256 µg/mL | > 256 µg/mL | > 256 µg/mL | > 256 µg/mL | > 256 µg/mL | O=c1cc(Cn2cc(CNS(=O)(=O)c3ccc(F)cc3Cl)nn2)c2ccc(O)cc2o1 | 91.9 µM | 74.8 µM | > 100 µM | 74.9 µM | > 100 µM | 1.45 µM | 
64 µg/mL (≈ 150 µM) | > 256 µg/mL | > 256 µg/mL | > 256 µg/mL | > 256 µg/mL | 256 µg/mL (≈ 600 µM) | Cc1ccc(S(=O)(=O)NCc2cn(Cc3cc(=O)oc4cc(O)ccc34)nn2)cc1 | 46.4 µM | 29.8 µM | 68.9 µM | 55.7 µM | 92.2 µM | 0.03 µM | 
 |  |  |  |  |  | O=c1cc(Cn2cc(CNS(=O)(=O)c3ccc(Cl)cc3)nn2)c2ccc(O)cc2o1 | 47.9 µM | 31.4 µM | 81.9 µM | 58.5 µM | > 100 µM | 0.82 µM | 
64 µg/mL (≈ 170 µM) | > 256 µg/mL | > 256 µg/mL | > 256 µg/mL | > 256 µg/mL | > 256 µg/mL | CCCCc1ccc(-c2cn(Cc3cc(=O)oc4cc(O)ccc34)nn2)cc1 | 13.8 µM | 48.4 µM | 69.8 µM | 39 µM | 49.2 µM |  | 
 |  |  |  |  |  | CC(O)c1cn(Cc2cc(=O)oc3cc(O)ccc23)nn1 (centres undefined) | > 100 µM | > 100 µM | > 100 µM | > 100 µM | > 100 µM |  | 
64 µg/mL (≈ 144 µM) | > 256 µg/mL | > 256 µg/mL | > 256 µg/mL | > 256 µg/mL | > 256 µg/mL | CCCC1CCC(c2ccc(-c3cn(Cc4cc(=O)oc5cc(O)ccc45)nn3)cc2)CC1 (centres undefined) | 41 µM | 30.4 µM | 52.8 µM | 34.3 µM | 37.5 µM | 7.91 µM | 
 |  |  |  |  |  | O=c1cc(Cn2cc(CCc3ccccc3)nn2)c2ccc(O)cc2o1 | 24.8 µM | 50.5 µM | > 100 µM | 35.1 µM | 84.4 µM |  | >4
256 µg/mL (≈ 720 µM) | > 256 µg/mL | > 256 µg/mL | > 256 µg/mL | > 256 µg/mL | > 256 µg/mL | CCCCCCCCc1cn(Cc2cc(=O)oc3cc(O)ccc23)nn1 | 46 µM | 34.2 µM | 62.6 µM | 35.1 µM | 50.9 µM | 43.4 µM | 
16 µg/mL (≈ 39.7 µM) | > 256 µg/mL | > 256 µg/mL | > 256 µg/mL | > 256 µg/mL | > 256 µg/mL | CCCCCCc1ccc(-c2cn(Cc3cc(=O)oc4cc(O)ccc34)nn2)cc1 | 8.87 µM | 9.16 µM | > 100 µM | 8.73 µM | 36.8 µM | 14 µM | 
 |  |  |  |  |  | O=c1cc(Cn2cc(CCCCl)nn2)c2ccc(O)cc2o1 | 30.1 µM | > 100 µM | 75.8 µM | 49.6 µM | 59.8 µM |  | 
 |  |  |  |  |  | O=c1cc(Cn2cc(CCCO)nn2)c2ccc(O)cc2o1 | 96.2 µM | > 100 µM | > 100 µM | 90.2 µM | > 100 µM |  | 
64 µg/mL (≈ 149 µM) | > 256 µg/mL | > 256 µg/mL | > 256 µg/mL | > 256 µg/mL | > 256 µg/mL | O=c1cc(Cn2cc(CNS(=O)(=O)c3ccc(F)cc3)nn2)c2ccc(O)cc2o1 | 88.5 µM | 76.7 µM | > 100 µM | > 100 µM | > 100 µM | 24.9 µM | 
 |  |  |  |  |  | CC(C)(C)OC(=O)N1CCN(C(=S)SCc2cn(Cc3cc(=O)oc4cc(O)ccc34)nn2)CC1 | 35.4 µM | 56.9 µM | 88.5 µM | 48 µM | > 100 µM | 2.82 µM | 
0.5 µg/mL (≈ 1.51 µM) | < 0.125 µg/mL | < 0.125 µg/mL | > 256 µg/mL | < 0.125 µg/mL | 0.25 µg/mL (≈ 0.754 µM) | O=C(O)c1cn(C2CC2)c2cc(N3CCNCC3)c(F)cc2c1=O [CIPROFLOXACIN] |  |  |  |  |  |  | 
 |  |  |  |  |  | CCCCCCc1cn(Cc2cc(=O)oc3cc(O)ccc23)nn1 | 66.2 µM | 61.6 µM | > 100 µM | 59 µM | > 100 µM | 58.5 µM | 
 |  |  |  |  |  | O=c1cc(Cn2cc(CCCCO)nn2)c2ccc(O)cc2o1 | > 100 µM | > 100 µM | > 100 µM | > 100 µM | > 100 µM |  | 
 |  |  |  |  |  | Cc1ccc2nc(-c3ccc(NCc4cn(Cc5cc(=O)oc6cc(O)ccc56)nn4)cc3)sc2c1 | 16.2 µM | 52.8 µM | 10.5 µM | 7.26 µM | 90 µM |  | 
16 µg/mL (≈ 38.3 µM) | > 256 µg/mL | > 256 µg/mL | > 256 µg/mL | > 256 µg/mL | > 256 µg/mL | O=c1cc(Cn2cc(CSC(=S)N3CCNCC3)nn2)c2ccc(O)cc2o1 | 96 µM | > 100 µM | > 100 µM | > 100 µM | > 100 µM | > 100 µM | 
 |  |  |  |  |  | O=c1cc(Cn2cc(CCO)nn2)c2ccc(O)cc2o1 | 90.3 µM | > 100 µM | > 100 µM | > 100 µM | > 100 µM |  | 
 |  |  |  |  |  | O=c1cc(Cn2cc(C3CC3)nn2)c2ccc(O)cc2o1 | 91.7 µM | > 100 µM | > 100 µM | > 100 µM | > 100 µM |  | 
32 µg/mL (≈ 76.5 µM) | > 256 µg/mL | > 256 µg/mL | > 256 µg/mL | > 256 µg/mL | > 256 µg/mL | O=c1cc(Cn2cc(CSC(=S)N3CCOCC3)nn2)c2ccc(O)cc2o1 | 70.2 µM | 99.4 µM | 56.3 µM | 40.8 µM | ≥ 100 µM | 59.1 µM | 
 |  |  |  |  |  | Cn1c(-c2cn(Cc3cc(=O)oc4cc(O)ccc34)nn2)nc2ccccc21 | > 100 µM | 70.7 µM | 76.5 µM | 49.1 µM | > 100 µM |  | 
 |  |  |  |  |  | Cc1ccc2c(Cn3cc(CNc4ccc(-c5nc6ccc(C)cc6s5)cc4)nn3)cc(=O)oc2c1 | 46.2 µM | 94.7 µM | 34.9 µM | 51.4 µM | ≥ 100 µM |  | 
 |  |  |  |  |  | O=c1cc(Cn2cc(-c3cc(F)cc(F)c3)nn2)c2ccc(O)cc2o1 | 21.1 µM | 38.9 µM | > 100 µM | 27.6 µM | 66.7 µM |  | >4

Compound | MIC80 (Enterococcus faecalis) | MIC80 (Acinetobacter baumannii) | MIC (Escherichia coli) | MIC80 (Klebsiella pneumoniae) | MIC80 (Pseudomonas aeruginosa) | MIC80 (Staphylococcus aureus) | IC50 [1] | IC50 [2] | IC50 [3] | IC50 [4] | IC50 [5] | IC50 [6] | Ratio IC50 (A549)
CC(C)(O/N=C(\C(=O)N[C@@H]1C(=O)N2C(C(=O)[O-])=C(C[n+]3ccccc3)CS[C@H]12)c1csc(N)n1)C(=O)O [CEFTAZIDIME] | 256 µg/mL (≈ 468 µM) | 16 µg/mL (≈ 29.3 µM) | 0.5 µg/mL (≈ 0.915 µM) | > 256 µg/mL | 4 µg/mL (≈ 7.32 µM) | 64 µg/mL (≈ 117 µM) |  |  |  |  |  |  | 
